Data reported in ChEMBL document CHEMBL1135463 (J Med Chem, 2002).
In brackets after ≈: the same amount, converted by molar mass. Activity calls are given as the source filed them. The calls are words filed in the database; no cut-off is given here.

Legend:
BXPC-3 [1] = test: Cell growth inhibition against pancreatic BXPC-3 cells, 50% reduction in the net protein increase; type: functional; details: Homo sapiens
Summary of the method: (§1)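 Human tumour lines kept in 5% FBS/RPMI-1640, plated and incubated 24 h before compound dilutions were added. Exposure 48 h, then TCA fixation, washing and sulforhodamine B staining, with optical density read on a plate reader. GI50 is the concentration giving a 50% reduction in net protein increase, calculated from the OD data.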

NCI-H460 = test: Cell growth inhibition of lung-NSC NCI-H460 cells, expressed as 50% reduction in the net protein increase; type: functional; details: Homo sapiens; summary of the method: as §1
P388 [2] = test: Evaluated for cell growth inhibition of the mouse leukemia P388 cells in 10% horse serum/Fisher media; type: functional; details: read-out: ED50 (the source's name)
Summary of the method: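 Murine P388 leukaemia cells grown in 10% horse serum/Fisher medium, incubated 24 h, then compound dilutions added. After 48 h, cells counted on a Coulter Z1 particle counter and the ED50 for growth inhibition calculated.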

SF-268 [3] = test: Cell growth inhibition of central nervous system (CNS) SF-268 cells, expressed as 50% reduction in the net protein increase; type: functional; details: Homo sapiens; summary of the method: as §1
KM-20L2 [4] = test: Cell growth inhibition of colon KM20L2 cells, expressed as 50% reduction in the net protein increase; type: functional; details: Homo sapiens; summary of the method: as §1
DU-145 [5] = test: Cell growth inhibition of prostate DU-145 cells, expressed as 50% reduction in the net protein increase; type: functional; details: Homo sapiens; summary of the method: as §1
Neisseria gonorrhoeae [6] = test: The minimum inhibitory concentration (MIC) that inhibits all visible growth of the Neisseria gonorrhoeae (bacteria); type: functional
Summary of the method: (§2)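 Broth microdilution following NCCLS reference methods (M7-A4 for aerobic bacteria, the yeast broth dilution standard for fungi). MIC is the lowest compound concentration giving optically clear wells, with no visible growth of the test organism.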

MCF7 = test: Cell growth inhibition of breast MCF-7 cells, expressed as 50% reduction in the net protein increase; type: functional; details: Homo sapiens
[7] = In vitro growth inhibition of NCI-H460 (human non-small cell lung carcinoma) cell line.; type: functional
P388 [8] = test: In vitro inhibition of P388 (murine leukemia) cell proliferation.; type: functional; details: Mus musculus, read-out: ED50 (the source's name)
SF-268 [9] = test: In vitro growth inhibition of central nervous system SF-268 cell line.; type: functional; details: Homo sapiens
DU-145 [10] = test: In vitro growth inhibition of DU-145 (human prostate carcinoma) cell line.; type: functional
KM-20L2 [11] = test: In vitro growth inhibition of KM20L2 cell line.; type: functional; details: Homo sapiens
BXPC-3 [12] = test: In vitro growth inhibition of BXPC-3 (human pancreatic adenocarcinoma) cell line.; type: functional
Streptococcus pneumoniae = test: The minimum inhibitory concentration (MIC) that inhibits all visible growth of the Streptococcus pneumoniae (bacteria); type: functional; summary of the method: as §2
Enterococcus faecalis [13] = test: the minimum inhibitory concentration (MIC) that inhibits all visible growth of the Enterococcus faecalis (bacteria) at 64 ug/mL; NI is no inhibition; type: functional, organism-based; summary of the method: as §2
Cryptococcus neoformans = test: Minimum inhibitory concentration (MIC) that inhibits all visible growth of the Cryptococcus neoformans (fungus) at 64 ug/mL; NI is no inhibition; type: functional, organism-based; summary of the method: as §2
Escherichia coli = test: The minimum inhibitory concentration (MIC) that inhibits all visible growth of the Escherichia coli (bacteria) at 64 ug/mL; NI is no inhibition; type: functional, organism-based; summary of the method: as §2
Enterobacter cloacae = test: The minimum inhibitory concentration (MIC) that inhibits all visible growth of the Enterobacter cloacae (bacteria) at 64 ug/mL; NI is no inhibition; type: functional, organism-based; summary of the method: as §2
Candida albicans = test: The minimum inhibitory concentration (MIC) that inhibits all visible growth of the Candida albicans (fungus) at 64 ug/mL; NI is no inhibition; type: functional, organism-based; summary of the method: as §2
Micrococcus luteus [14] = test: the minimum inhibitory concentration (MIC) that inhibits all visible growth of the Micrococcus luteus (bacteria) at 64 ug/mL; NI is no inhibition; type: functional, organism-based; summary of the method: as §2
Enterococcus faecalis [15] = test: The minimum inhibitory concentration (MIC) that inhibits all visible growth of the Enterococcus faecalis (bacteria) at 64 ug/mL; NI is no inhibition; type: functional, organism-based; summary of the method: as §2
Staphylococcus aureus = test: The minimum inhibitory concentration (MIC) that inhibits all visible growth of the Staphylococcus aureus (bacteria) at 64 ug/mL; NI is no inhibition; type: functional, organism-based; summary of the method: as §2
[16] = tested on: Stenotrophomonas maltophilia; test: The minimum inhibitory concentration (MIC) that inhibits all visible growth of the Stenotrophomonas maltophilia (bacteria) at 64 ug/mL; NI is no inhibition; type: functional, organism-based; summary of the method: as §2
Neisseria gonorrhoeae [17] = test: The minimum inhibitory concentration (MIC) that inhibits all visible growth of the Neisseria gonorrhoeae (bacteria); value may ranges from (32 - 64); type: functional; summary of the method: as §2
Micrococcus luteus [18] = test: the minimum inhibitory concentration (MIC) that inhibits all visible growth of the Micrococcus luteus (bacteria); type: functional; summary of the method: as §2

Row | Structure (SMILES) | MIC (Neisseria gonorrhoeae [6]) [µg/mL] | GI50 (MCF7) [µg/mL] | GI50 [7] [µg/mL] | EC50 (P388 [8]) [µg/mL] | GI50 (SF-268 [9]) [µg/mL] | GI50 (DU-145 [10]) [µg/mL] | GI50 (KM-20L2 [11]) [µg/mL] | GI50 (BXPC-3 [12]) [µg/mL] | MIC (Streptococcus pneumoniae) [µg/mL] | MIC (Enterococcus faecalis [13]) | MIC (Cryptococcus neoformans) | MIC (Escherichia coli) | MIC (Enterobacter cloacae) | MIC (Candida albicans) | MIC (Micrococcus luteus [14]) | MIC (Enterococcus faecalis [15]) | MIC (Staphylococcus aureus) | MIC [16] | other results
1 | COc1ccc(/C=C\c2cc(OC)c(OC)c(OC)c2)cc1O [COMBRETASTATIN A4] |  |  |  |  |  |  |  |  |  |  |  |  |  |  |  |  |  |  | GI50 (BXPC-3 [1]): 0.39 µg/mL (≈ 1.23 µM); GI50 (NCI-H460): 0.0006 µg/mL (≈ 0.0019 µM); EC50 (P388 [2]): 0.0003 µg/mL (≈ 0.000948 µM); GI50 (SF-268 [3]): > 0.01 µg/mL; GI50 (KM-20L2 [4]): 0.34 µg/mL (≈ 1.07 µM); GI50 (DU-145 [5]): 0.0008 µg/mL (≈ 0.00253 µM)
2 | COc1ccc(/C=C\c2cc(O)cc(O)c2)cc1 | 16 (≈ 66 µM) | 12.7 (≈ 52.4 µM) | 6.4 (≈ 26.4 µM) | 2.75 (≈ 11.4 µM) | 15.6 (≈ 64.4 µM) | 10.6 (≈ 43.8 µM) | 17.7 (≈ 73.1 µM) | 14.1 (≈ 58.2 µM) |  |  |  |  |  |  |  |  |  |  | 
3 | COc1cc(OC)cc(C(O)c2ccc(O)cc2)c1 (configuration not stated) | 4 (≈ 15.4 µM) | 2 (≈ 7.68 µM) | 2.3 (≈ 8.84 µM) | > 10 | 0.65 (≈ 2.5 µM) | 5.8 (≈ 22.3 µM) | 5.3 (≈ 20.4 µM) | 1.3 (≈ 4.99 µM) | 16 (≈ 61.5 µM) | inactive | inactive | inactive | inactive | inactive | inactive | inactive | inactive | inactive | 
4 | COc1cc(OC)cc(C(=O)c2ccc(O)cc2)c1 |  | 2.2 (≈ 8.52 µM) | 3 (≈ 11.6 µM) | 24.8 (≈ 96 µM) | 3.8 (≈ 14.7 µM) | 4.1 (≈ 15.9 µM) | 3.6 (≈ 13.9 µM) | 4 (≈ 15.5 µM) | 64 (≈ 248 µM) | inactive | inactive | inactive | inactive | inactive | inactive | inactive | inactive | inactive | MIC (Neisseria gonorrhoeae [17]): 64 µg/mL (≈ 248 µM)
5 | COc1ccc(/C=C/c2cc(O)cc(OC)c2)cc1 |  |  |  | 31.5 (≈ 123 µM) |  |  |  |  |  |  |  |  |  |  |  |  |  |  | MIC (Micrococcus luteus [18]): 16 µg/mL (≈ 62.4 µM)
